# Results as given in ChEMBL document CHEMBL4346697, “Probing structural requirements for human topoisomerase I inhibition by a novel N1-Biphenyl fluoroquinolone” (Eur J Med Chem, 2019).
# pIC50: −log10 of the molar value. Calls of active or inactive are those of the source. No cut-off for these calls is given here.
# What was measured:
# [1] = biological target: T1, DNA topoisomerase 1 (Homo sapiens, UniProt P11387); assay: Inhibition of human topoisomerase 1 using supercoiled pBR322 plasmid DNA as substrate after 15 mins by ethidium bromide staining based agarose gel electrophoresis method
# T1 sequence (P11387 whole entry): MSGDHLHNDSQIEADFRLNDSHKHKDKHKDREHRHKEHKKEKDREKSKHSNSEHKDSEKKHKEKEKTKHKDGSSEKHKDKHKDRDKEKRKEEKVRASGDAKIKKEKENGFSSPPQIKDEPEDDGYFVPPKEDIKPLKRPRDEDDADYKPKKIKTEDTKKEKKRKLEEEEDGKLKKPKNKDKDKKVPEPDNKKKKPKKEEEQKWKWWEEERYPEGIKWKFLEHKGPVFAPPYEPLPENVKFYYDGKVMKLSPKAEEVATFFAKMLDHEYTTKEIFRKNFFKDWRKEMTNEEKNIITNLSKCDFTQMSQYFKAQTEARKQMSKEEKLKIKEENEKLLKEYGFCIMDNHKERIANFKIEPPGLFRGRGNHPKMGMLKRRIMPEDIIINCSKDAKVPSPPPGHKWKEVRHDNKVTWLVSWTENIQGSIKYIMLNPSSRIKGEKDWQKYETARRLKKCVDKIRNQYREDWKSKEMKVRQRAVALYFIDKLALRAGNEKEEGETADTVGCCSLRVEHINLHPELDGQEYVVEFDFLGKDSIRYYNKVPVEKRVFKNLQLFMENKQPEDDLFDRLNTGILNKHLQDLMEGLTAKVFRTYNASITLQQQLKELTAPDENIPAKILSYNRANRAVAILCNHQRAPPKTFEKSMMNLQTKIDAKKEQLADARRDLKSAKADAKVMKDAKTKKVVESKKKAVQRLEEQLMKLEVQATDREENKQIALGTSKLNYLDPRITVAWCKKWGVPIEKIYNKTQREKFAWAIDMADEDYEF
# Procedure, shortened: (§1)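 hTopo I (1 unit) relaxed 0.3 μg supercoiled plasmid in 50 mM Tris-HCl pH 7.5, 100 mM NaCl, 10 mM MgCl2, 1 mM DTT, 50 μg/ml BSA with varied compound concentrations, at 37°C for 15 min.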
# [2] = biological target: T2, DNA topoisomerase 1 (Homo sapiens) (UniProt P11387); assay: Inhibition of human topoisomerase 1 at 200 uM using supercoiled pBR322 plasmid DNA as substrate after 15 mins by ethidium bromide staining based agarose gel electrophoresis method relative to control; procedure, shortened: as §1
# T2 sequence (whole entry): T1 sequence (P11387 whole entry)
# [3] = tested on: Calf thymus DNA; assay: Binding affinity to calf thymus DNA assessed as bathochromic shift at 25 uM by fluorescence spectra analysis; format: nucleic-acid assay; conditions: Bos taurus
# Procedure, shortened: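 Compound at 25 μM, with calf thymus DNA at 0 or 400 μM, in 10 mM Tris-HCl pH 7.4 at room temperature; final DMSO ≤5%. Emission spectra were recorded from 320–600 nm to look for a bathochromic shift. DNA was dissolved in the same buffer, checked by A260/A280 (1.8–1.9) and quantified at 260 nm (ε 6600 M−1 cm−1 per nucleotide).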
# [4] = Binding affinity to d(CCTTACGTGCATAGTCATTCATGACCG) dsDNA (unknown origin) assessed as bathochromic shift at 25 uM by fluorescence spectra analysis
# Procedure, shortened: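 The 27-bp duplex was made by annealing complementary strands 1:1 at 95°C for 2 min, then cooling to room temperature. Compound at 25 μM, with dsDNA at 0–200 μM, in 10 mM Tris-HCl pH 7.4 at room temperature; DMSO ≤5% final. Spectra and intensity were read after blank subtraction, normalized to the no-DNA signal; technical replicates, n=3.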
# [5] = tested on: Panel NCI-60 (60 carcinoma cell lines); assay: Antiproliferative activity against human NCI60 cells; format: functional
Compound,pIC50 [1],other results
COc1c(NCCN)c(F)cc2c(=O)c(C(=O)O)cn(Cc3ccc(-c4ccccc4)cc3)c12,< 3.70,inhibition [2]: 10%
CNC[C@@H]1CCN(c2cc3c(cc2F)c(=O)c(C(=O)O)cn3Cc2ccc(-n3cccn3)cc2)C1,< 3.70,inhibition [2]: 10%
O=C(O)c1cn(Cc2ccc(-c3ccccc3)cc2)c2cc(NC[C@@H]3CCNC3)c(F)cc2c1=O,3.98,
CNCCCNc1c(F)cc2c(=O)c(C(=O)O)cn(Cc3ccc(-c4ccccc4)cc3)c2c1OC,4.00,
O=C(O)c1cn(Cc2ccc(-n3cccn3)cc2)c2cc(NC[C@@H]3CCNC3)c(F)cc2c1=O,,inhibition [2]: 10%
COc1c(N2CC[C@@H](N)C2)c(F)cc2c(=O)c(C(=O)O)cn(Cc3ccc(-c4ccccc4)cc3)c12,4.04,
COc1c(N2CC[C@@H](CN)C2)c(F)cc2c(=O)c(C(=O)O)cn(Cc3ccc(-n4cccn4)cc3)c12,< 3.70,inhibition [2]: 10%
O=C(O)c1cn(Cc2ccc(-n3cccn3)cc2)c2cc(NC[C@H]3CCNC3)c(F)cc2c1=O,3.73,
COc1c(N2CC[C@@H](CN)C2)c(F)cc2c(=O)c(C(=O)O)cn(Cc3ccc(-c4ccccc4)cc3)c12,,Activity [3]: inactive; Activity [4]: inactive; GI50 [5]: 1.9 µM
COc1c(N2CC[C@@H](CN)C2)c(F)cc2c(=O)c(C(=O)O)cn(Cc3cc(-c4ccccc4)no3)c12,3.75,
O=C(O)c1cn(Cc2ccc(-c3ccccc3)cc2)c2cc(NC[C@H]3CCNC3)c(F)cc2c1=O,4.00,
CNC[C@@H]1CCN(c2cc3c(cc2F)c(=O)c(C(=O)O)cn3Cc2ccc(-c3ccccc3)cc2)C1,3.78,
COc1c(F)c(F)cc2c(=O)c(C(=O)O)cn(Cc3ccc(-c4ccccc4)cc3)c12,,inhibition [2]: inactive
CC(c1nc(-c2ccncc2)no1)n1cc(C(=O)O)c(=O)c2cc(F)c(N3CC[C@@H](CN)C3)cc21 (some centres undefined),< 3.70,inhibition [2]: 10%
COc1c(N2CC[C@@H](CN)C2)c(F)cc2c(=O)c(C(=O)O)cn(Cc3ccc4ccccc4c3)c12,,GI50 [5]: 3.1 µM
CNCCCCNc1cc2c(cc1F)c(=O)c(C(=O)O)cn2Cc1ccc(-c2ccccc2)cc1,4.05,
O=C(O)c1cn(Cc2ccc(-n3cccn3)cc2)c2cc(N3CC4CNCC4C3)c(F)cc2c1=O (centres undefined),3.76,
COc1c(N2CC[C@@H](CN)C2)c(F)cc2c(=O)c(C(N)=O)cn(Cc3ccc(-c4ccccc4)cc3)c12,3.73,
CNC(=O)c1cn(Cc2ccc(-c3ccccc3)cc2)c2c(OC)c(NC)c(F)cc2c1=O,,inhibition [2]: inactive
NC[C@@H]1CCN(c2cc3c(cc2F)c(=O)c(C(=O)O)cn3Cc2ccc(-n3cccn3)cc2)C1,4.04,
NC[C@@H]1CCN(c2cc3c(cc2F)c(=O)c(C(=O)O)cn3Cc2nc(-c3ccncc3)no2)C1,< 3.70,inhibition [2]: 10%
CNCCNc1cc2c(cc1F)c(=O)c(C(=O)O)cn2Cc1ccc(-c2ccccc2)cc1,< 3.70,inhibition [2]: 10%
CNCCNc1c(F)cc2c(=O)c(C(=O)O)cn(Cc3ccc(-c4ccccc4)cc3)c2c1OC,< 3.70,inhibition [2]: 10%
CNC[C@@H]1CCN(c2c(F)cc3c(=O)c(C(=O)O)cn(Cc4ccc(-c5ccccc5)cc4)c3c2OC)C1,3.81,
COc1c(N2CC[C@@H](C(N)=O)C2)c(F)cc2c(=O)c(C(=O)O)cn(Cc3ccc(-c4ccccc4)cc3)c12,< 3.70,inhibition [2]: 10%
CNCCCCNc1c(F)cc2c(=O)c(C(=O)O)cn(Cc3ccc(-c4ccccc4)cc3)c2c1OC,< 3.70,inhibition [2]: 10%
CNC(=O)c1cn(Cc2ccc(-c3ccccc3)cc2)c2c(OC)c(N3CC[C@@H](CN)C3)c(F)cc2c1=O,4.09,
COc1c(N2CC[C@@H](CO)C2)c(F)cc2c(=O)c(C(=O)O)cn(Cc3ccc(-c4ccccc4)cc3)c12,< 3.70,inhibition [2]: 10%

# Further lines, with some results ahead:
pIC50 [1],Compound,other results
4.21,NC[C@@H]1CCN(c2ccc3c(=O)c(C(=O)O)cn(Cc4ccc(-c5ccccc5)cc4)c3c2)C1,
4.44,COc1c(N2CC[C@@H](CN)C2)c(F)cc2c(=O)c(C(=O)NO)cn(Cc3ccc(-c4ccccc4)cc3)c12,
4.20,CNCCCNc1cc2c(cc1F)c(=O)c(C(=O)O)cn2Cc1ccc(-c2ccccc2)cc1,
4.46,CN[C@@H]1CCN(c2cc3c(cc2F)c(=O)c(C(=O)O)cn3Cc2ccc(-c3ccccc3)cc2)C1,
4.14,NCCNc1cc2c(cc1F)c(=O)c(C(=O)O)cn2Cc1ccc(-c2ccccc2)cc1,
4.16,NC[C@@H]1CCN(c2cc3c(cc2F)c(=O)c(C(=O)O)cn3Cc2ccc(-c3ccc(F)cc3)cc2)C1,
4.24,CN[C@@H]1CCN(c2c(F)cc3c(=O)c(C(=O)O)cn(Cc4ccc(-c5ccccc5)cc4)c3c2OC)C1,
4.15,COC(=O)c1cn(Cc2ccc(-c3ccccc3)cc2)c2c(OC)c(N3CC[C@@H](CN)C3)c(F)cc2c1=O,
4.23,COc1c(N2CC[C@@H](N)C2)c(F)cc2c(=O)c(C(=O)O)cn(Cc3ccc(-c4ccc(F)cc4)cc3)c12,
4.23,NC[C@@H]1CCN(c2cc3c(cc2F)c(=O)c(C(=O)O)cn3Cc2cc(-c3ccccc3)no2)C1,
4.21,NC[C@@H]1CCN(c2ccc3c(=O)c(C(=O)O)cn(Cc4ccc(-n5cccn5)cc4)c3c2)C1,
4.81,NC[C@@H]1CCN(c2cc3c(cc2F)c(=O)c(C(=O)O)cn3Cc2ccc(-c3ccccc3)cc2)C1,Activity [3]: inactive; Activity [4]: inactive
4.21,O=C(O)c1cn(Cc2ccc(-c3ccccc3)cc2)c2cc(N3C[C@H]4CCNC[C@H]4C3)c(F)cc2c1=O,
4.48,O=C(O)c1cn(Cc2ccc(-c3ccccc3)cc2)c2cc(N3CC4CNCC4C3)c(F)cc2c1=O (centres undefined),
4.20,N[C@@H]1CCN(c2cc3c(cc2F)c(=O)c(C(=O)O)cn3Cc2ccc(-c3ccccc3)cc2)C1,
4.50,O=C(O)c1cn(Cc2ccc(-n3cccn3)cc2)c2cc(N3C[C@H]4CCNC[C@H]4C3)c(F)cc2c1=O,
4.22,COc1c(N2CC[C@@H](CN)C2)c(F)cc2c(=O)c(C(=O)O)cn(Cc3ccc(-c4ccc(F)cc4)cc3)c12,
